Experimental data reported in paper PMC3281520 (Nature chemical biology, 2012).

Key:
[1] = target: T1, ProRS (amino acids 998–1513 of human EPRS) (Homo sapiens, UniProt P07814); test: [3H]-HFol binding to immobilized ProRS
T1 sequence (P07814 998-1512 limits assumed): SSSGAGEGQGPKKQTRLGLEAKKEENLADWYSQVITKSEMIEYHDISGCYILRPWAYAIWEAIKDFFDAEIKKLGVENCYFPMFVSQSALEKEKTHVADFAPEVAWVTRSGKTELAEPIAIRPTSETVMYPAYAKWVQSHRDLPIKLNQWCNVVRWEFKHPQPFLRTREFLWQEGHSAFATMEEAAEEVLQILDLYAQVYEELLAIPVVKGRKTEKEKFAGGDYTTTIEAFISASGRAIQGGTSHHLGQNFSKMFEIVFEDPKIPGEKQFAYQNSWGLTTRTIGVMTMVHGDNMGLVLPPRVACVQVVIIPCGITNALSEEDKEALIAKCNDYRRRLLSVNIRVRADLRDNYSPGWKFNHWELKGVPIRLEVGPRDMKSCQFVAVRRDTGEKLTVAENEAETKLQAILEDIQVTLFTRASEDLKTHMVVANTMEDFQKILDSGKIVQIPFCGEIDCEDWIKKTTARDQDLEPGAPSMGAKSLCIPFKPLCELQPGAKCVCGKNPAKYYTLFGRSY
Outline: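 His6-tagged human EPRS prolyl-tRNA synthetase domain, expressed in E. coli, immobilized on Ni-NTA beads. Beads washed twice in ice-cold buffer; bound counts by scintillation, with beads given tag-free E. coli extract as background.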

[2] = tested on: primary murine CD4+ CD25− T cells; test: Th17 cell differentiation; assay type: cell-based, mouse
Outline: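 CD4+ CD25− T cells from spleens and peripheral lymph nodes of wild-type C57B/6 mice, TCR-activated under Th17-polarizing conditions with test compound and amino acid supplements: 10x EAA or NEAA mixes, or single amino acids at 1 mM. Day 4 restimulation with PMA 10 nM, ionomycin and brefeldin A for 4–5 h. Intracellular cytokine staining, flow cytometry; % IL-17+ IFNγ− cells, triplicate wells, SD.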

[3] = tested on: translation in rabbit reticulocyte lysate (RRL); test: Cell free in vitro translation in rabbit reticulocyte lysate; assay type: biochemical; settings: for effect on translation of luciferase RNA in RRL: cell free, luminescence assay (Fig. 2a, 2b); for translation of Nopropep (proline-free polypeptide) in RRL / translation of Propep (polypeptide with proline dipeptide) in RRL: inhibitor 1 μM, anti-myc Western blot (Fig. 2c)
Outline: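 Rabbit reticulocyte lysate per kit instructions, standard amino acid mix diluted 5-fold; sometimes preincubated at 30 degrees with another RNA to deplete endogenous charged tRNAs. Luciferase mRNA translation read by luciferase luminescence. Rescue with amino acid mixtures or single amino acids at 1 mM each; triplicates, SD. Myc-tagged peptides ± proline dipeptide: inhibitors 1 μM, proline 1 mM, anti-myc Western blot.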

AAR pathway in MEFs = test: AAR pathway activation in MEFs; assay type: cell-based, mouse; settings: 2 hours (Fig. 5a); for stimulation of GCN2 phosphorylation in the presence of proline: 2 mM proline
Outline: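 MEFs grown in 10% FCS/DMEM, then exposed to test compound with or without 2 mM proline for 2 h. Lysis was in RIPA with 5 mM EDTA, phosphatase and protease inhibitors. Western blot for total GCN2 and Thr898-phospho-GCN2; three separate experiments. For CHOP: 50 nM test compound ± 2 mM proline, lysis 6 h later, CHOP Western blot with cytoplasmic actin as loading control.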

[4] = tested on: prolyl-tRNA charging in the RRL system; test: tRNA charging in RRL; assay type: biochemical, rabbit; settings: doses comparable to those that inhibit translation (Fig. 2d)
Outline: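 Rabbit reticulocyte lysate incubated with 1 μCi 14C-proline or 35S-methionine, added bovine tRNA and 2 μM puromycin to block use of charged tRNA in translation, with or without test compound. Total tRNA then extracted with a small-RNA isolation kit. Radioactivity in tRNA measured by liquid scintillation counting; triplicates, SD.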

[5] = target: prolyl tRNA synthetase domain of human EPRS (ProRS) (Homo sapiens, UniProt P07814); test: Assay of ProRS activity; assay type: biochemical
mTORC1 signaling = mTORC1 signaling in T cells and fibroblasts; assay type: cell-based, mouse; settings: 100 nM HF in MEFs (Supplementary Fig. 10)
[6] = Intracellular HF levels by anti-HF ELISA; assay type: in vitro ADME, mouse; settings: MEFs, 2 mM proline, 2 hours (Supplementary Fig. 11)
[7] = tested on: mouse embryo fibroblasts (MEFs); test: ECM gene expression and protein production in fibroblasts; assay type: cell-based
Outline: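 MEFs in 10% FCS/DMEM were treated with 50 nM test compound and/or 2 mM proline. Exposure was 4 h for CHOP and S100A4 and 24 h for Col1A1 and Col1A2. mRNA by quantitative RT-PCR, normalised to TBP, relative to untreated. Triplicate determinations from triplicate plates; two-tailed Student's t test for compound alone versus compound plus proline.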

SMILES: C[C@H](N)C(=O)NS(=O)(=O)OC[C@H]1O[C@@H](n2cnc3c(N)ncnc32)[C@H](O)[C@@H]1O [AlaSAd, alanyl sulfamoyl adenosine]
- inhibition of binding of [3H]-HFol to ProRS at 50 nM ([1]; 50 nM (Fig. 4a)): partially inhibited

SMILES: C[C@@H]1C[C@H](C)C[C@H](C)[C@@H](O)CC(=O)O[C@H]([C@@H]2CCC[C@H]2C(=O)O)C/C=C/C=C(/C#N)[C@H](O)[C@@H](C)C1 [Borrelidin, borrelidin]
- Th17 cell differentiation ([2]; Th17 polarizing conditions, borrelidin 6 nM (Supplementary Fig. 13)): inhibited
- effects on Th17 differentiation on addition of excess cognate amino acid ([2]; threonine 1 mM (Fig. 6b)): reversed

SMILES: O=C(C[C@H]1NCCC[C@@H]1O)Cn1cnc2ccccc2c1=O [FF, febrifugine]
- effect on translation of luciferase RNA in RRL [3]: inhibited
- translation of Nopropep (proline-free polypeptide) in RRL [3]: no effect
- translation of Propep (polypeptide with proline dipeptide) in RRL [3]: prevent translation
- stimulation of GCN2 phosphorylation in the presence of proline (AAR pathway in MEFs): abrogated
- GCN2 phosphorylation in fibroblasts (AAR pathway in MEFs): stimulation

SMILES: O=C(CC1NCCCC1O)Cn1cnc2cc(Br)c(Cl)cc2c1=O (stereo not shown) [HF, halofuginone]
- effect on translation of luciferase RNA in RRL [3]: inhibited
- translation of Nopropep (proline-free polypeptide) in RRL [3]: no effect
- translation of Propep (polypeptide with proline dipeptide) in RRL [3]: prevent translation
- translation inhibited by HF, after supplementation of RRL with excess amino acids ([3]; proline 1 mM, only proline is effective (Fig. 2a)): restores
- incorporation of 14C-Pro into tRNA [4]: inhibited
- Ki [5]: 18.3 nM
- competition of [3H]-HFol binding to ProRS ([1]; Fig. 3a): competed
- stimulation of GCN2 phosphorylation in the presence of proline (AAR pathway in MEFs): abrogated
- GCN2 phosphorylation in fibroblasts (AAR pathway in MEFs): stimulation
- inhibition of mTORC1 signaling (mTORC1 signaling): without concomitant inhibition
- intracellular accumulation of HF on proline addition [6]: not affected
- Th17 differentiation in HF-treated T cells with individual amino acid supplement ([2]; 10 nM HF, proline 1 mM, only proline effective (Fig. 6a)): rescued
- inhibition of ECM proteins in the presence of proline ([7]; 2 mM proline in the media (Supplementary Fig. 15)): reversed
- production of secreted Type I procollagen and of fibronectin ([7]; 24 hours treatment (Fig. 6d)): dramatically inhibited
- expression of mRNA encoding CHOP ([7]; MEFs, HF 50 nM, 4 hours (Fig. 6c)): stimulated
- mRNA levels of Col1A1, Col1A2, and S100A4 ([7]; MEFs, HF 50 nM, 4 hours (S100A4) or 24 hours (Col1A1, Col1A2), restored by proline (Fig. 6c)): inhibits
- 35S-methionine incorporation into total protein ([7]; doses that inhibit ECM protein production (Fig. 6d)): did not significantly change
